Experimental data pooled from the literature.
Lines come from different studies, so protocols differ.
Target: Serine/threonine-protein kinase DCLK1 (DCLK1, Homo sapiens, UniProt O15075)
Residues used in one study (O15075 1-740): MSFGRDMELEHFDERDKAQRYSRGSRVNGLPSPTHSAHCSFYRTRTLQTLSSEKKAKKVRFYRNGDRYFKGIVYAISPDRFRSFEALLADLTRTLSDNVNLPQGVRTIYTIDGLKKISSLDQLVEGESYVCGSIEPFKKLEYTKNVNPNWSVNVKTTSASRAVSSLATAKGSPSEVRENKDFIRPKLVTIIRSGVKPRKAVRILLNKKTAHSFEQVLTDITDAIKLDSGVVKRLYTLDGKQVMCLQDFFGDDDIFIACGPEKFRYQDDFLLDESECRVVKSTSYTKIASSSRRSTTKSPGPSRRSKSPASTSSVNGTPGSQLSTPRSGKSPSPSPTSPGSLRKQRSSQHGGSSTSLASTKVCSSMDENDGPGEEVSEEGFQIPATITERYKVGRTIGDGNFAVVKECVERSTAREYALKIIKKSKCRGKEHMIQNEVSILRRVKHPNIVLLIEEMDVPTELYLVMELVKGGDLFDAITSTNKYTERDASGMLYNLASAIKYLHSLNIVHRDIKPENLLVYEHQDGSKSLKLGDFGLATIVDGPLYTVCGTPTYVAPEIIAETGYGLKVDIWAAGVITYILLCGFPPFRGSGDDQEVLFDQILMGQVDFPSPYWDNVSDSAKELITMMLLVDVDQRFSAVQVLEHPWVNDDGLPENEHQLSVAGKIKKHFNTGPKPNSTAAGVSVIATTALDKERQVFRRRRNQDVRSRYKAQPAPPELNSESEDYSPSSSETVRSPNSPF

| Compound | test | conditions | quantity | value |
| --- | --- | --- | --- | --- |
| O=C(CSc1nc2nccnc2c(=O)n1CCc1ccccc1)Nc1nccs1 | enzyme activity, inhibitor | 10 µM | inhibition | 14% |
| Cc1ccc(C(=O)Nc2ccc(CN3CCN(C)CC3)c(C(F)(F)F)c2)cc1C#Cc1cnc2cccnn12 | enzyme activity, inhibitor | 23.5 nM | remaining activity | 93% |
| Cn1c2c(Cl)c(Cl)ccc2c2cc(N)[nH]c(=O)c21 | thermal stability, DSF | 10 µM | ΔTm | 0.1 °C |
| Cc1sc(C(=O)NC2COC2)cc1-n1cc(NC(=O)Nc2c(F)cccc2Cl)cn1 | enzyme activity, inhibitor | 10 µM | remaining activity | 67.2% |
| Nc1cnc(N2CCc3cc(S(=O)(=O)Nc4c(F)cc(Cl)cc4F)cc(N4CCCC4=O)c32)nc1 | cell-free assay, competition with immobilised ligand | 1 µM | remaining binding | 100% |
| Nc1ncnc2occ(-c3ccc(NC(=O)Nc4cc(C(F)(F)F)ccc4F)cc3)c12 | cell-free assay, inhibitor | 20 µM | remaining signal | 80% |
| CC(=O)N1CCC(c2ccc(C(=O)NC(=N)N)cc2C(F)(F)F)CC1 | cell-free assay, competition with immobilised ligand | 1 µM | remaining binding | 100% |
| CS(=O)(=O)Nc1cccc(-c2csc(NC(=O)CSc3nc4nccnc4c(=O)n3CCc3ccccc3)n2)c1 | enzyme activity, inhibitor | 10 µM | inhibition | 1% |
| Cn1c2c(c3ccc(Cl)c(Cl)c31)C(C#N)C1(CCOCC1)NC2=O (centres unmarked) | thermal stability, DSF | 10 µM | ΔTm | 0 °C |
| O=C(Nc1cnn(-c2csc(C(=O)NC3COC3)c2)c1)Nc1ccccc1Cl | enzyme activity, inhibitor | 5 µM | remaining activity | 99.2% |
| Cn1c2c(c3ccc(Cl)c(Cl)c31)C(C#N)C1(CCN(C(=O)OC(C)(C)C)CC1)NC2=O (racemic) | thermal stability, DSF | 10 µM | ΔTm | 0 °C |
| Cc1c(NC(=O)c2cc(C(N)=O)nc3cc(F)ccc23)c(C(F)(F)F)nn1Cc1ccc(C(C)(C)C)cc1 | cell-free assay, competition with immobilised ligand | 1 µM | remaining binding | 91% |
| Cn1c2c(Cl)c(Cl)ccc2c2cc[nH]c(=O)c21 | thermal stability, DSF | 10 µM | ΔTm | -0.1 °C |
| CC(C)(O)[C@H]1CC[C@H](Nc2ccc3ncc(-c4cccc(C(F)(F)F)c4)n3n2)CC1 | enzyme activity, inhibitor | 1 µM | remaining activity | 93.4% |
